Experimental data taken from publication PMC3717159 (Investigational New Drugs, 2012).
pIC50: −log10 of the molar value.

Tests used:
MV4-11 xenograft = experiment: Anti-tumor growth activity, xenograft model; type: in vivo, mouse; details: MV4-11, FLT3-activating mutation, oral
Procedure, shortened: (§1)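 Nude mice (athymic or CD-1) carried H1299 orthotopic tumours or MV4-11 xenografts. Test compound was formulated in 10 % acacia and given orally.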

H441 xenograft = experiment: Anti-tumor growth activity, xenograft model; type: in vivo, mouse; details: H441, MET over-expression, oral
Procedure, shortened: (§2)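 H441 xenografts were grown in nude mice. Test compound in 10 % acacia was given orally twice daily, either continuously or on intermittent schedules. The 5/2 schedule (5 dosing days, 2 drug-free days) ran for 6 cycles; the 9/5 schedule (9 dosing days, 5 drug-free days) ran for 3 cycles. Tumour growth was compared with vehicle controls.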

H1993 xenograft = experiment: Anti-tumor growth activity, xenograft model; type: in vivo, mouse; details: H1993, co-express MET and MST1R, oral
Procedure, shortened: (§3)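 Xenografts were grown in athymic or CD-1 nude mice. Test compound was formulated in 10 % acacia and given orally twice daily without interruption. Tumour growth was compared with a vehicle-treated control group.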

DU145 cells = experiment: HGF induced cell scattering assay; type: cell-based; details: 0.01–10 μM, HGF 20 ng/ml, 48 h, colony counts
Procedure, shortened: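 DU145 cells (2 × 10^3/well) were plated on poly-D-lysine and given test compound (0.4 % DMSO), then immediately human HGF (20 ng/ml). After 48 h at 37 °C, cells were fixed in 2 % formaldehyde and stained with Alexa488-phalloidin plus propidium iodide. Colonies (≥ 4 cells) were counted by laser-scanning microplate cytometry.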

ALK = ALK (Homo sapiens, UniProt Q9UM73); experiment: Biochemical screening against 442 kinases
U-87MG xenograft tumors = experiment: Multiplexed immunofluorescence tumor tissue imaging of U-87MG xenograft tumors; type: in vivo, mouse; details: 12 mg/kg once daily, 28 days, vs vehicle
Procedure, shortened: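 Mice bearing U-87MG xenografts received test compound orally (10 % acacia) at 1.3 or 12 mg/kg once daily for 28 days, or vehicle. Tumours were then excised and fixed in Zinc-Tris. One panel stained […], CD31, Ki67 and TUNEL; the other stained Hoechst, CD31, GLUT1 and smooth muscle actin. Staining was quantified by imaging.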

HT29 xenograft = experiment: Anti-tumor growth activity, xenograft model; type: in vivo, mouse; details: HT29, co-express MET and MST1R, oral
Procedure, shortened: as §3

[1] = target: MET phosphorylation in S114 xenograft tumors (Homo sapiens, UniProt P08581); experiment: In vivo MET target inhibition in S114 xenograft tumors; design: species or system mouse
Procedure, shortened: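 Subcutaneous tumors from S114 cells (NIH3T3-derived murine line engineered to express human MET and HGF) in nude mice. Test compound in 10 % acacia, single oral dose. Dose response read 2 h post-dose (n = 8 per dose group, 4 studies pooled); 12 mg/kg time course over 24 h. Tumor phospho-MET measured by MSD ELISA relative to vehicle group, with pharmacokinetic analysis alongside.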

LTK = LTK (Homo sapiens, UniProt P29376); experiment: Biochemical screening against 442 kinases
Pharmacokinetics in mice = details: mouse, in vivo, oral
H1299 orthotopic model = experiment: Anti-tumor growth activity, orthotopic model of NSCLC; type: in vivo, mouse; details: AXL over-expression, oral
Procedure, shortened: as §1

human MET kinase domain [2] = target: T1, human MET kinase domain (Homo sapiens, UniProt P08581); experiment: MET kinase radiometric filter-binding assay; type: biochemical; details: versus ATP
MV4-11 cells = experiment: In vitro anti-proliferative activity for MV4-11 cells; type: cell-based; details: Homo sapiens, MV4-11, read-out: in vitro anti-proliferative activity IC50
MKN45 xenograft = experiment: Anti-tumor growth activity, xenograft model; type: in vivo, mouse; details: MKN45, very high MET gene amplification, oral
Procedure, shortened: as §3

human MET kinase domain [3] = target: T1, human MET kinase domain; experiment: MET kinase spin column assay; type: biochemical; details: from Koff
[4] = Pharmacokinetics in non-human primate; details: in vivo, oral
U-87MG xenograft = experiment: Anti-tumor growth activity, xenograft model; type: in vivo, mouse; details: MET autocrine model, oral
Procedure, shortened: as §2, with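 “U-87MG” for “H441”, “intermittently.” for “on intermittent schedules.”, “off)” for “drug-free days)”, “4” for “6”, “2” for “3”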

KP4 xenograft = experiment: Anti-tumor growth activity, xenograft model; type: in vivo, mouse; details: KP4, MET autocrine model, oral
Procedure, shortened: as §3

[5] = S114 xenograft, 2 h after dose, oral, 4 studies
[6] = S114 xenograft, plasma concentration, 2 h after dose

Sequence of MET phosphorylation in S114 xenograft tumors (P08581 25-1390): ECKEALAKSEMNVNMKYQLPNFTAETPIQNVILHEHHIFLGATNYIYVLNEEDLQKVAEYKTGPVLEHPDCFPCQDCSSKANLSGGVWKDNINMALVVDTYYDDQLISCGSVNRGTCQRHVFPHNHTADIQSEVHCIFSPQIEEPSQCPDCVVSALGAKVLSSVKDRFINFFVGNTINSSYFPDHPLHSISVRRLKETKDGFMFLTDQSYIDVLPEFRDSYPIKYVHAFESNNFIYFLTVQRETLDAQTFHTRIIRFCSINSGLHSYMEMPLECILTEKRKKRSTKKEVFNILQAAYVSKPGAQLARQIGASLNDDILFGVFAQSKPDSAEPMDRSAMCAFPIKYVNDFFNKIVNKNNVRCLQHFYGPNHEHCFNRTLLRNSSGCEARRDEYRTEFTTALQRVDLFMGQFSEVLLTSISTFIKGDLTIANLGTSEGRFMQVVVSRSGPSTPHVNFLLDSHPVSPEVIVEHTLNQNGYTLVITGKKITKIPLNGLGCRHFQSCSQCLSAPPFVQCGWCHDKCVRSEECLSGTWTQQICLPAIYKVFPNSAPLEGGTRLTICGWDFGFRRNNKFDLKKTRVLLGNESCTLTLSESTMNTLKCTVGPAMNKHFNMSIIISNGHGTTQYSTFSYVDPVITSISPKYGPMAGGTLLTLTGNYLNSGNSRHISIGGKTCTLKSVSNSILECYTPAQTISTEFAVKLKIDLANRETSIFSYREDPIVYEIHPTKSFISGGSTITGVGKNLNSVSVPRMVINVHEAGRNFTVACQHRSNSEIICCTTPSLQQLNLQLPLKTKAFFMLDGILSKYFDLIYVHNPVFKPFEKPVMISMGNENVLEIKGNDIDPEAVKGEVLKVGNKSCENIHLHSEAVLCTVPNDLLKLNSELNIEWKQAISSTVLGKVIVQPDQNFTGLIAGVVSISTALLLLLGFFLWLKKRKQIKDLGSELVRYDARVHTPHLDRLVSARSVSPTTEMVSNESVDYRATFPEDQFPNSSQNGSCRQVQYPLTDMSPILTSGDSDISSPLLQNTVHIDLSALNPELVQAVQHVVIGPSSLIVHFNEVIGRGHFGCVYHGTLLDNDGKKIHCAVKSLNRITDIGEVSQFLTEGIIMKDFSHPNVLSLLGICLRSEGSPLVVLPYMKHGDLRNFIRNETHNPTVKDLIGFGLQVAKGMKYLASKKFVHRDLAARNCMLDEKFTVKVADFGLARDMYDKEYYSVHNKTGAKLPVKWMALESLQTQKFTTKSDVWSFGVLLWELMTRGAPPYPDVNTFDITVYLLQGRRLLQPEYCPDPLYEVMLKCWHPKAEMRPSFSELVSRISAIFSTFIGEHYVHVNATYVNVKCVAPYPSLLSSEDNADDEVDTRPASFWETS
T1 sequence (P08581 1078-1345 limits assumed): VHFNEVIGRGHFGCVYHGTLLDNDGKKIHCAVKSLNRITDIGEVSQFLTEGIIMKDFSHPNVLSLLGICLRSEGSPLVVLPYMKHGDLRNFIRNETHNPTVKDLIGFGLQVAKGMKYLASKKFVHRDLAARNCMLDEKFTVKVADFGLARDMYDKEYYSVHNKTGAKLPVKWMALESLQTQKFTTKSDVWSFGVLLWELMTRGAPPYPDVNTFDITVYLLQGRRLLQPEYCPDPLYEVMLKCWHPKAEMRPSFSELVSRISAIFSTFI
Sequence of ALK (Q9UM73 19-1620): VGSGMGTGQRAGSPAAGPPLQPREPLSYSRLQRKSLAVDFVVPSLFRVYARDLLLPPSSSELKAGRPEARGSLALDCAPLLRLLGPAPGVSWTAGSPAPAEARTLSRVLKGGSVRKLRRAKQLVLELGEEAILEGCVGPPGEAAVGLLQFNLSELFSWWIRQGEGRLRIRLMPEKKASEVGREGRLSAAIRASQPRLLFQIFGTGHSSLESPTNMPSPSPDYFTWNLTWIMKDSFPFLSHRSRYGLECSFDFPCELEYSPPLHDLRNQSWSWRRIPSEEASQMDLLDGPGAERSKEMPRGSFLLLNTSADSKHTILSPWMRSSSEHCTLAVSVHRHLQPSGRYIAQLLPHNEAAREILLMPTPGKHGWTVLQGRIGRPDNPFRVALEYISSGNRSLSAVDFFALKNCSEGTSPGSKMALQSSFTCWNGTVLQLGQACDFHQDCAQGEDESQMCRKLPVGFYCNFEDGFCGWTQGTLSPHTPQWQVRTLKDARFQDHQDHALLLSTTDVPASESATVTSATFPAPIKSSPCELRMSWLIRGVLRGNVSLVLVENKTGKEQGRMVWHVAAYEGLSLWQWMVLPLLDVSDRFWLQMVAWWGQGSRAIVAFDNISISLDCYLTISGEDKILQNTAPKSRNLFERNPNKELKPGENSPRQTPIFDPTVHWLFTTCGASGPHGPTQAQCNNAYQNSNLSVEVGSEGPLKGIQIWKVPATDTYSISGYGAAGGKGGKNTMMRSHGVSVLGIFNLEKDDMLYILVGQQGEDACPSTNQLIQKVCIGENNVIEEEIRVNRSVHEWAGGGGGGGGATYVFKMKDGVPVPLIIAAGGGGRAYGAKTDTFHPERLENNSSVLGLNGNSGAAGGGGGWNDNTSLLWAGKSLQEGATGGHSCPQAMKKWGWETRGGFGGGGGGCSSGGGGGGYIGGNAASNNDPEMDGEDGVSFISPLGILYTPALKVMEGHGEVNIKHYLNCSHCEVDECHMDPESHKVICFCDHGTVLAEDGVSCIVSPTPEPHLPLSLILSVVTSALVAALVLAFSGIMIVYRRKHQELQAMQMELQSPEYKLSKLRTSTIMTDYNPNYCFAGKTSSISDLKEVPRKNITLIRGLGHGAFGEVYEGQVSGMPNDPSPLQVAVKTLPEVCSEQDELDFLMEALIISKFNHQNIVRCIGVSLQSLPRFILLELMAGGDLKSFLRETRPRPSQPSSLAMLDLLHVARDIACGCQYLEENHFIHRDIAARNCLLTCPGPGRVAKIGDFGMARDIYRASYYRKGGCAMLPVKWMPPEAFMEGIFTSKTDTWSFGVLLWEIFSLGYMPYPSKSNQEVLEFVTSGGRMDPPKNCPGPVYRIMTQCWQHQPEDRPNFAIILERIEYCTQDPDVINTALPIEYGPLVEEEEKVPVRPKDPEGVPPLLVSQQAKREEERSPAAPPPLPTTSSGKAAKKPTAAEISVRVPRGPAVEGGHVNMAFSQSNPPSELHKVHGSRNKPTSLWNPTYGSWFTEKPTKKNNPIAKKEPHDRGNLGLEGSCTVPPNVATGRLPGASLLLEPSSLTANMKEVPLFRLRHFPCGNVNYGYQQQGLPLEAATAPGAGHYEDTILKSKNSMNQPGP
Sequence of LTK (P29376 17-864): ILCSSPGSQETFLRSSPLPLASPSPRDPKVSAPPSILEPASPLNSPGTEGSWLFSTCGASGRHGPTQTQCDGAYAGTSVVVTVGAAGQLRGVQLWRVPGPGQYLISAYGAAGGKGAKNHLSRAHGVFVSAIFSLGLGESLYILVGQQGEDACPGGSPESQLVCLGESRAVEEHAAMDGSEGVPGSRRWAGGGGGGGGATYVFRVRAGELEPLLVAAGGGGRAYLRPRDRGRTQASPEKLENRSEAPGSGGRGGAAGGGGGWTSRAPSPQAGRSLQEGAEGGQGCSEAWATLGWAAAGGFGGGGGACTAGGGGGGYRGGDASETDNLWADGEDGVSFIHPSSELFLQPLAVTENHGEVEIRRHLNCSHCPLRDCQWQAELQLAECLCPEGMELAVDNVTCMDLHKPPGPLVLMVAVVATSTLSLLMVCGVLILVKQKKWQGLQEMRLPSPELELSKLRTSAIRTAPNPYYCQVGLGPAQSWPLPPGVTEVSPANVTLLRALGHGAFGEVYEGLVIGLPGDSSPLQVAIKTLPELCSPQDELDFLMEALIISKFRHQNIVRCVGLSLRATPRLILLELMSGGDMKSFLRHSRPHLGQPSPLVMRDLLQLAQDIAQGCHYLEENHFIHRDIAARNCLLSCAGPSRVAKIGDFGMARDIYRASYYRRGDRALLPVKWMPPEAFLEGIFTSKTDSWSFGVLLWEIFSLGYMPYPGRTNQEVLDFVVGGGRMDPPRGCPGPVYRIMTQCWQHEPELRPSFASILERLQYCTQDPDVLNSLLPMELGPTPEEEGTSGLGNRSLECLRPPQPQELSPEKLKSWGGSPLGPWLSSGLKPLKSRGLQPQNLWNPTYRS

activity against ALK (ALK): does not have significant activity
p-MET inhibition in tumors by 16 h ([1]; S114 xenograft, 12 mg/kg oral, 16 h): no p-MET inhibition was observed
inhibition of p-MET ([1]; S114 xenograft, 12 mg/kg oral, at 2 h and maintained up to 8 h): Ninety-five percent
composite TED50 (50 % target inhibition dose) [1, 5]: 1.2 mg/kg
composite TED90 (90 % target inhibition dose) [1, 5]: 7.4 mg/kg
inhibition of MET phosphorylation ([1]; S114 xenograft, 2 h post-treatment, single 50-mg/kg dose, oral): 98%
TEC50 (the concentration that inhibited 50 % MET phosphorylation) [1, 6]: 0.2 µM
TEC90 (the concentration that inhibited 90 % MET phosphorylation) [1, 6]: 2 µM
inhibition at 12 mg/kg ([1]; mouse, po, read-out: inhibition of p-MET): 95%
activity against LTK (LTK): does not have significant activity
half-life (Pharmacokinetics in mice): 2.9 h
mode of inhibition (human MET kinase domain [2]): competitive
pIC50 (MV4-11 cells): 8.40
half-life (t1/2) (human MET kinase domain [3]): 8.75 h
half-life [4]: 14.3 h
Compound: Cc1ccc(C(=O)Nc2ccc(Oc3cc4cnn(C)c4cc3-c3cn[nH]c3)c(F)c2)c(=O)n1-c1ccc(F)cc1 [LY2801653, N-(3-fluoro-4-{[1-methyl-6-(1H-pyrazol-4-yl)-1H-indazol-5 yl]oxy}phenyl)-1-(4-fluorophenyl)-6-methyl-2-oxo-1,2-dihydropyridine-3-carboxamide]
in vivo anti-tumor growth activity (MV4-11 xenograft): in vivo anti-tumor growth activity
anti-tumor growth effect (H441 xenograft): significant anti-tumor growth effect
tumor activity in xenograft model (H1993 xenograft): demonstrates tumor activity
effect on HGF-induced DU-145 cell scattering (DU145 cells): completely blocked
GLUT1 expression (U-87MG xenograft tumors): decrease in GLUT1 expression
apoptotic area (U-87MG xenograft tumors): significantly reduced apoptotic area
pericyte coverage of vessels (U-87MG xenograft tumors): increase in pericyte coverage of vessels
tumor activity in xenograft model (HT29 xenograft): demonstrates tumor activity
in vivo anti-tumor growth activity (H1299 orthotopic model): in vivo anti-tumor growth activity
anti-tumor growth effect (MKN45 xenograft): significant anti-tumor growth effect
anti-tumor growth effect (U-87MG xenograft): significant anti-tumor growth effect
anti-tumor growth effect (KP4 xenograft): significant anti-tumor growth effect
